pIC50: −log10 of the molar value. ≈ marks a conversion by molar mass, not a printed value.
Tests used:
[1] = Photostability of the compound assessed as compound degradation administered as solid irradiated with sun light and measured after 7 days by HPLC analysis
[2] = Photostability of the compound at pH 7.2 assessed as compound degradation administered as solution irradiated with sun light and measured after 7 days by HPLC analysis; type: physicochemical; conditions: time 7 day, read-out: Drug degradation
In short: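 Compound in solution was kept for 7 days under "mild" light-stress conditions, with no pH adjustment. The pH listed for each compound is the solution's own intrinsic pH. Result is % degradation of parent.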

Cytochrome P450 2C9 = Cytochrome P450 2C9 (Homo sapiens, UniProt P11712); test: Inhibition of CYP2C9 in human liver microsomes using diclofenac as substrate preincubated with compound followed by NADPH addition by LC-MS/MS analysis; type: ADME, Microsome
Chain of Cytochrome P450 2C9 (P11712 whole entry): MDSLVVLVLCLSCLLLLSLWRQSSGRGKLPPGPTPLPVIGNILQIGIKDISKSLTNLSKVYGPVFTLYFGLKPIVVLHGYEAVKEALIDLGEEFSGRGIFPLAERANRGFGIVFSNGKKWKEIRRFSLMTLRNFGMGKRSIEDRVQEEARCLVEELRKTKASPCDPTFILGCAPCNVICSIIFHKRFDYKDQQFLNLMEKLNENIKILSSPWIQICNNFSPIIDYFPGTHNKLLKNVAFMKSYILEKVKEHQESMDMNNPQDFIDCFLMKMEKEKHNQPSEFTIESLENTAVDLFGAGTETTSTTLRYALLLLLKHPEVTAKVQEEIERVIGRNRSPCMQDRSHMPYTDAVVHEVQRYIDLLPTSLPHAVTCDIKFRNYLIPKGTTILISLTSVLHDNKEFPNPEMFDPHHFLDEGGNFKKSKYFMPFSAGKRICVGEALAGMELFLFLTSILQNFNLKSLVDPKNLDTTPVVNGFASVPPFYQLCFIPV

Cytochrome P450 2C8 = target: T1, Cytochrome P450 2C8 (Homo sapiens, UniProt P10632); test: Inhibition of CYP2C8 in human liver microsomes using amodiaquine as substrate preincubated with compound followed by NADPH addition by LC-MS/MS analysis; type: ADME, Microsome
T1 sequence (P10632 whole entry): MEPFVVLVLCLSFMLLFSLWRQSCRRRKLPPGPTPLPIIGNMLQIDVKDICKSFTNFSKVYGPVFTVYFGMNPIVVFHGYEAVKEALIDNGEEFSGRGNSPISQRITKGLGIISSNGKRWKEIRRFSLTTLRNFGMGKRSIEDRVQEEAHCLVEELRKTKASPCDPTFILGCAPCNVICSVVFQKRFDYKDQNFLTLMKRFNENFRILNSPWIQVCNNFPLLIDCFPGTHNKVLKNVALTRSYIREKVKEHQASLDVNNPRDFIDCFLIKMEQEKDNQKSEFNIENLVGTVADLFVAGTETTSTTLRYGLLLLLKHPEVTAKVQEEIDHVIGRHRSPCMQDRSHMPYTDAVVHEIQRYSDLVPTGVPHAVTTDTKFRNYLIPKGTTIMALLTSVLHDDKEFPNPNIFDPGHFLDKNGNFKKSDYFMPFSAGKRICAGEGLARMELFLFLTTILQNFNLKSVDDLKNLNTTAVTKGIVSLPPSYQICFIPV

Cytochrome P450 2D6 = Cytochrome P450 2D6 (Homo sapiens, UniProt P10635); test: Inhibition of CYP2D6 in human liver microsomes using dextromethorphan as substrate preincubated with compound followed by NADPH addition by LC-MS/MS analysis; type: ADME, Microsome
Chain of Cytochrome P450 2D6 (P10635 whole entry): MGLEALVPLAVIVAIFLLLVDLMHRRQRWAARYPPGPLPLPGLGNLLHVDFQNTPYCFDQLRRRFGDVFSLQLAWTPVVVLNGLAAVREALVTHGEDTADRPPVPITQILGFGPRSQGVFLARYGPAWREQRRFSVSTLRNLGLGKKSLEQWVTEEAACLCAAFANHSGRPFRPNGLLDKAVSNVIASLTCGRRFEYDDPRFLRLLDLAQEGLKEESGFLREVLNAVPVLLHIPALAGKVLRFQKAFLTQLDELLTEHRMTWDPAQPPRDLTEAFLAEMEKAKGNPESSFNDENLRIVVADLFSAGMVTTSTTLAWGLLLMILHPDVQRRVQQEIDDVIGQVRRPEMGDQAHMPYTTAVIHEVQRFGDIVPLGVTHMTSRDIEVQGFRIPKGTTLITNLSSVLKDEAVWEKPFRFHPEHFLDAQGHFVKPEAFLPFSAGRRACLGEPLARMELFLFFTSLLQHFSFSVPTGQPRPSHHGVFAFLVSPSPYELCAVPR

Cytochrome P450 2C19 = Cytochrome P450 2C19 (Homo sapiens, UniProt P33261); test: Inhibition of CYP2C19 in human liver microsomes using mephenytoin as substrate preincubated with compound followed by NADPH addition by LC-MS/MS analysis; type: ADME, Microsome
Chain of Cytochrome P450 2C19 (P33261 whole entry): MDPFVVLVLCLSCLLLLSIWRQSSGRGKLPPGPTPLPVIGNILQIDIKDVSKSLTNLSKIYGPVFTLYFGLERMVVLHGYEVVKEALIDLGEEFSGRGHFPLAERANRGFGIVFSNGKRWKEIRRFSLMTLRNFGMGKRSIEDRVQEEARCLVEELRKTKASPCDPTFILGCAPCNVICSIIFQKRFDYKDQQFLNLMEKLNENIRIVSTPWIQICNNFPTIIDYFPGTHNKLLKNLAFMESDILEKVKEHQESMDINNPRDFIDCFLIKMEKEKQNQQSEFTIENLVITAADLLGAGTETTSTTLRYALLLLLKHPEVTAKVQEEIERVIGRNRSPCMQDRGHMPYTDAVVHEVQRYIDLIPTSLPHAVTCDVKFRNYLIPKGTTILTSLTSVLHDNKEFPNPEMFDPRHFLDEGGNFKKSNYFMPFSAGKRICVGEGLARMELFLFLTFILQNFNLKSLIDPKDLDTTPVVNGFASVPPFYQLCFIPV

Cytochrome P450 3A4 = Cytochrome P450 3A4 (Homo sapiens, UniProt P08684); test: Inhibition of CYP3A4 in human liver microsomes using midazolam as substrate preincubated with compound followed by NADPH addition by LC-MS/MS analysis; type: ADME, Microsome
Chain of Cytochrome P450 3A4 (P08684 whole entry): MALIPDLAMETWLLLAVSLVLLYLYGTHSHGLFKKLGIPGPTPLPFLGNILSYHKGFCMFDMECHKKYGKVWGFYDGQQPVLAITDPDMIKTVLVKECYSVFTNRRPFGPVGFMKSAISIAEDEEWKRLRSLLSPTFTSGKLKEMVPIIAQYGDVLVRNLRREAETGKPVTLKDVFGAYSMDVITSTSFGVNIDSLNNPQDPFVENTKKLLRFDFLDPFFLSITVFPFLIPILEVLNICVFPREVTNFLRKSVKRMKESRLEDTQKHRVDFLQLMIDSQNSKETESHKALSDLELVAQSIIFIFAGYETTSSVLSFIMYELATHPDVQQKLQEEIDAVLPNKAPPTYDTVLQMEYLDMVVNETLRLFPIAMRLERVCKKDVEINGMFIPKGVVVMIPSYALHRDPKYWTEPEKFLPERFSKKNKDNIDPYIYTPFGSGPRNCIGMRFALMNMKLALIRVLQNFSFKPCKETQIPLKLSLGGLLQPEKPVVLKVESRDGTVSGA

[3] = Lipophilicity, logP of the compound; type: physicochemical; conditions: octanol/water; read-out: logP
[4] = Permeability of the compound at pH 7.4 by PAMPA assay; type: ADME; conditions: read-out: permeability
[5] = Aqueous solubility of the compound at pH 2.2 incubated for 24 hrs under shaking condition by LC-UV analysis; type: physicochemical; conditions: aqueous medium
In short: (§1)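 The highest concentration tested was 250 μM, so results are capped at that level. Values are reported in µg/ml.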

[6] = Aqueous solubility of the compound at pH 4.5 incubated for 24 hrs under shaking condition by LC-UV analysis; type: physicochemical; conditions: aqueous medium; in short: as §1
[7] = Aqueous solubility of the compound at pH 6.8 incubated for 24 hrs under shaking condition by LC-UV analysis; type: physicochemical; conditions: aqueous medium; in short: as §1
[8] = Metabolic stability in human liver microsomes assessed as hepatic blood flow at 1 uM preincubated with compound followed by NADPH addition by LC-MS/MS analysis; type: ADME, Microsome; conditions: read-out: QH
[9] = Octanol-water partition coefficient, logD of the compound at pH 2 by HPLC analysis; type: physicochemical; conditions: read-out: logD
[10] = Octanol-water partition coefficient, logD of the compound at pH 11 by HPLC analysis; type: physicochemical; conditions: read-out: logD

degraded at 168 h [1]: < 0.5%
degraded at 168 h [2]: < 0.5%
pIC50 (Cytochrome P450 2C9): 4.41
pIC50 (Cytochrome P450 2C8): < 4.30
pIC50 (Cytochrome P450 2D6): < 4.30
pIC50 (Cytochrome P450 2C19): < 4.30
pIC50 (Cytochrome P450 3A4): < 4.30
logP [3]: 3
Papp [4]: 8.4 ×10⁻⁶ cm/s
solubility thermodynamic at 24 h [5]: > 90 µg/mL
solubility thermodynamic at 24 h [6]: 67 µg/mL (≈ 187 µM)
solubility thermodynamic at 24 h [7]: > 73 µg/mL
hepatic extraction ratio at 1 µM [8]: 0.48
logD [9]: 1.2
logD [10]: 1.2
SMILES: CN1CCN(C(=O)c2ccc3ccc(C(=O)c4ccccc4)c-3cc2)CC1

Reference: ChEMBL document CHEMBL5120825, “The azulene scaffold from a medicinal chemist's perspective: Physicochemical and in vitro parameters relevant for drug discovery” (Eur J Med Chem, 2022)
